In series [1] the test system is A549. In words: Antiproliferative activity against human A549 cells assessed as reduction in cell viability after 72 hrs by MTT assay. It counts as functional, cell-based. To be noted: A549, 72 h.
Series [2] deals with A549. In words: Cytotoxicity against human A549 cells assessed as change in cell morphology incubated for 48 hrs. Format: functional, cell-based.
Series [3] has as its target T1, Tubulin (Sus scrofa) (UniProt P02554+P02550). Description: Induction of porcine brain tubulin polymerization at 10 uM.
Series [4] deals with A549. In words: Induction of cell cycle arrest in human A549 cells assessed as accumulation at G0/G1 phase at 2.5 uM incubated for 24 hrs by Muse cell analyzer based flow cytometry (reference value: 63.9%). Format: functional. A general note: Flow cytometry measures light scatter and fluorescence of single cells or particles in a stream.
For series [5], the system named is A549. In words: Induction of cell cycle arrest in human A549 cells assessed as accumulation at G2/M phase at 5 uM incubated for 24 hrs by Muse cell analyzer based flow cytometry (reference value: 22.3 to 24%). Format: functional.
The test system of series [6] is A549. Description: Induction of cell cycle arrest in human A549 cells assessed as increase in accumulation at G2/M phase incubated for 24 hrs by Muse cell analyzer based flow cytometry. It counts as functional.
For series [7], the target named is T1, Tubulin (Sus scrofa). Description: Inhibition of porcine brain tubulin polymerization at 10 uM.
The test system of series [8] is A549. Description: Induction of cell cycle arrest in human A549 cells assessed as accumulation at S phase at 2.5 uM incubated for 24 hrs by Muse cell analyzer based flow cytometry (reference value: 8%). It counts as functional.
Series [9] has as its system A549. Description: Induction of cell cycle arrest in human A549 cells assessed as accumulation at G0/G1 phase at 5 uM incubated for 24 hrs by Muse cell analyzer based flow cytometry (reference value: 63.9%). It counts as functional.
Series [10] deals with A549. Description: Induction of cell cycle arrest in human A549 cells assessed as accumulation at G2/M phase at 2.5 uM incubated for 24 hrs by Muse cell analyzer based flow cytometry (reference value: 22.3 to 24%). Format: functional.
The test system of series [11] is A549. Description: Induction of cell cycle arrest in human A549 cells assessed as accumulation at S phase at 5 uM incubated for 24 hrs by Muse cell analyzer based flow cytometry (reference value: 8%). Format: functional.
Series [12] concerns A549. Description: Induction of cell cycle arrest in human A549 cells assessed as accumulation at G2/M phase at 200 uM incubated for 24 hrs by Muse cell analyzer based flow cytometry (reference value: 16.2%). Format: functional.
Series [13] can be described thus: Drug uptake in nucleus of human A549 cells at 250 uM incubated for 3 hrs by Hoechst 33342 staining based confocal laser microscopic method. Format: ADME, subcellular. To be noted: a549, 3 h. In a few lines: (§1)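 Live A549 cells were incubated for 3 h with the FITC-linked conjugate at 250 μM, then stained with Hoechst 33342 nuclear dye at 0.1 for 5 min. Live-cell confocal laser microscopy located the green signal in the cytoplasm or nucleus.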

Series [14] is described as follows: Drug uptake in cytoplasm of human A549 cells at 250 uM incubated for 3 hrs by Hoechst 33342 staining based confocal laser microscopic method. Conditions: a549, 3 h. Format: ADME, subcellular. The method in brief: as §1

pIC50: −log10 of the molar value. Activity calls are given as the source filed them. No cut-off for these calls is given here.

T1 sequence (P02550 whole entry, looked up): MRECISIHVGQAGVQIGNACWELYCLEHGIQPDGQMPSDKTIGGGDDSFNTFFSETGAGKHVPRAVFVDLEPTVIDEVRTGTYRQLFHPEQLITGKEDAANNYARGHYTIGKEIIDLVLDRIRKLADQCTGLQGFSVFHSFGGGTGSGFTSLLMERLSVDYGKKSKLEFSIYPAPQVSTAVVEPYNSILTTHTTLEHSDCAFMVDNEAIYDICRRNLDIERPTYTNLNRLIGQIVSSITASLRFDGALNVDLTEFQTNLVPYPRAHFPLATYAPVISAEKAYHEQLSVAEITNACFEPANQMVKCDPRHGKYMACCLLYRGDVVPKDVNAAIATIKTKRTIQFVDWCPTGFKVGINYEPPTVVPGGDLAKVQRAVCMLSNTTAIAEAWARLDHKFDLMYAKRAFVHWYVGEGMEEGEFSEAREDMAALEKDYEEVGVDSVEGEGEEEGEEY
T1 sequence (P02554 whole entry, looked up): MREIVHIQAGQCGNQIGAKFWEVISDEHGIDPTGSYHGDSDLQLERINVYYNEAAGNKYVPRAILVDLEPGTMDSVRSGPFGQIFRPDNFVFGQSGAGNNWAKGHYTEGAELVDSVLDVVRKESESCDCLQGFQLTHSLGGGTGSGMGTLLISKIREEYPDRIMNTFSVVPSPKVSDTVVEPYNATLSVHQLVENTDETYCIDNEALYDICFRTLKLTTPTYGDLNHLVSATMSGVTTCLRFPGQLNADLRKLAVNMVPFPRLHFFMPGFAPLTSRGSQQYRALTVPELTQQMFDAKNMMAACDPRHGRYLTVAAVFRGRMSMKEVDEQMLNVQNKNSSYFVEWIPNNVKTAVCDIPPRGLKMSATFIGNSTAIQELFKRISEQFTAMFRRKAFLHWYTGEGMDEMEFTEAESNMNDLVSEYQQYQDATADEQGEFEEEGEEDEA

For orientation: pIC50 means −log10 of the IC50, conventionally taken in molar units. With `O=C(OCCOCCOCCO)c1ccc(-c2[nH]c3ccccc3c2-c2ccccc2)cc1`, the pIC50 in series [1] was 4.53.

On to `O=C(OCCOCCOCCO)c1ccc(-c2c(-c3ccccc3)[nH]c3ccccc23)cc1`, for which the result in series [2] was Active. Moreover, the pIC50 in series [1] was 4.99.

As to `COC(=O)c1ccc(-c2c(-c3ccccc3)n(CCOCCOCCO)c3ccccc23)cc1`, the pIC50 in [1] is 4.51.

`CC(=O)O[C@H]1C(=O)[C@@]2(C)[C@H]([C@H](OC(=O)c3ccccc3)[C@]3(O)C[C@H](OC(=O)[C@H](O)[C@@H](NC(=O)c4ccccc4)c4ccccc4)C(C)=C1C3(C)C)[C@]1(OC(C)=O)CO[C@@H]1C[C@@H]2O`: the result in series [3] was Active.

On to `COC(=O)c1ccc(-c2c(-c3ccccc3)[nH]c3ccccc23)cc1`, for which the Activity is 40.9% in [4]; 70 - 71% in series [5]; “Dose-dependent effect” in [6]; 9.5% in series [8]; 10.2% in [9]; 41.4 - 42.8% in series [10]. The Activity in [11] is given as 7.5%. Besides, the inhibition result in [7] is “Active”.

As to `O=C(OCCOCCOCCOCCOCCOCCNC(=S)Nc1ccc(-c2c3ccc(=O)cc-3oc3cc(O)ccc23)c(C(=O)O)c1)c1ccc(-c2c(-c3ccccc3)[nH]c3ccccc23)cc1`, in [12], the Activity is 53.3%. In addition, the Drug uptake entry is given as “Not Active” in series [13] and “Active” in [14]. Besides, the pIC50 in [1] is 3.62.

On to `COC(=O)c1ccc(-c2c(-c3ccccc3)c3ccccc3n2CCOCCOCCO)cc1`, for which the pIC50 in [1] is 4.38.
